Laboratory results published in ChEMBL document CHEMBL4513216, “Probing the Open Global Health Chemical Diversity Library for Multistage-Active Starting Points for Next-Generation Antimalarials” (ACS Infect Dis, 2020).

Assay: Toxicity liver stage against HepG2, at 10uM
Format: cell-based
Design: test concentration 10 uM, cell line HepG2-A16-CD81EGFP
Conditions: human, HepG2-A16-CD81EGFP cells; read-out: INHIBITION
In short: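 Uninfected HepG2-A16-CD81EGFP cells, 3 × 10^3 per well, 1536-well, plated on prespotted compound at 10 μM final, parasite-free screening media added to match infected plates; puromycin 10 μM positive, DMSO 0.5% negative; run in parallel with 48 h PbLuc assay at 37 °C, 5% CO2; viability by CellTiter-Glo luminescence, normalized to controls.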

Compound	cytotoxicity at 10 µM [%]
O=C([C@H]1CN(Cc2ccc(F)cc2)C[C@H]2OCC[C@@H]12)N1CCCO1	7.77
CCCC(=O)NC1CCCN(C(=O)c2ccc(C)nc2)C1 (stereo not given)	17.5
Cc1cccc(CN2C[C@@H]3COC[C@]3(CNC(=O)c3cccn3C)C2)n1	-5.64
Cc1cccc(CN2C[C@@H]3[C@@H](C(=O)NCC(C)C)CCS(=O)(=O)[C@@H]3C2)c1	-2.63
O=C(c1cc(Cl)cc(Cl)c1)N1CCN(c2nccs2)CC1	-5.69
COc1cc(CNC(=O)Nc2nnc(C3CC3)s2)ccc1O	31.3
CCc1cnc(CN(C)C(C)C(=O)N2CCc3ccccc3C2)s1 (stereo not given)	7.2
CCOCC1CN(C(=O)Cc2ccccn2)Cc2cnn(CC)c21 (stereo not given)	-68.9
O=C(c1cc(Cl)c2c(c1)OCO2)N1CCN(c2nccs2)CC1	-3.6
COCCN1C(=O)CC(N2CCN(c3ccccc3)CC2)C1=O (stereo not given)	1.22
O=C(Cn1ncc(N2CCNCC2)cc1=O)NCCc1ccc(F)cc1	0.342
COCCC(=O)N1CCC2(COCc3c(C)nc(NCC4CC4)nc32)C1 (stereo not given)	2.19
O=C(CN1CCCC(CO)C1)NCCOc1cccc(Cl)c1 (stereo not given)	-12.2
O=C(CC1CCCC1)N[C@H]1CN(Cc2c[nH]cn2)C[C@@H]1C1CC1	-54.7
Cc1nn(C)c(C)c1-c1nc2cc(S(=O)(=O)N3CCCC3)ccc2n1C	-6.05
CCC(=O)c1ccc(OCC(=O)NC(C)c2ncnn2CC)cc1 (stereo not given)	1.9
O=C1[C@@H]2CC[C@@H](CN(C3CSCCSC3)C2)N1Cc1cscn1	-15.1
CC1(C)CN(Cc2ccncc2)CCS1(=O)=O	-4.95
CN(Cc1csc(-c2ccccc2)n1)C(=O)CCn1ccccc1=O	-2.84
Cc1occc1C(=O)N1C[C@@H]2OCCN(CCN3CCCC3)[C@@H]2C1	-76.1
CC(=O)N1CCC1c1nc(-c2ccc(C)s2)no1 (stereo not given)	-1.78
O=C(NCCn1cc(Cl)cn1)C1CCN(C(=O)C2CC2)CC1	-50.5

Compound	cytotoxicity at 10 µM [%]
Cc1nccn1CC1CCN(C(=O)Cc2ccccc2)CC1	-17
CC(C)=CCN1C[C@@H]2CN(C(=O)c3ccc(CO)cc3)C[C@]2(C(=O)O)C1	2.21
CS(=O)(=O)c1ccc(CNCC2CCN(CCO)CC2)cc1	-18.8
O=C(c1cccc(F)c1)N1CCCN(Cc2cscn2)CC1	-3.13
COc1ccc(F)c(F)c1CN1CCC2(CC1)[C@H](O)C[C@@H]2OCCN	-14.5
CCn1cc(C(=O)NCc2ccc3c(c2)OCO3)c(C)n1	9.9
Cc1ccc(CC(=O)N2CCCC(c3nc(C)cs3)C2)cn1 (stereo not given)	-8.13
CN1CC2(CCCN(Cc3nnc(-c4ccccc4)o3)CC2)OC1=O (stereo not given)	0.184
O=C(O)[C@@H]1CN(CCOCCO)C[C@H]1c1ccccc1	-2.33
COCCN1CCCC12CCN(C(=O)CC1CCCC1)CC2	5.47
Cc1cc(C)n(CCCN(C)C(=O)CN2CC3(CCNCC3)OC2=O)n1	5.25
Cc1cc(C)cc(C(C)NCc2nnc(C)s2)c1 (stereo not given)	-5.77
CC(C)COC(C)C(=O)NCc1ccc(N(C)C)cc1 (stereo not given)	2.53
Cc1noc(C)c1CN(C)C(=O)NC1CCC(O)CC1 (stereo not given)	-9.21
CCOC(=O)CNC(=O)N1CCc2onc(-c3ccc(Cl)cc3)c2C1	-43.4
Cc1cccc(CN2CCOCC3(CCN(C4CCOCC4)C3)C2)c1 (stereo not given)	-0.819
Cc1ccc(CN2CCc3ncnc(C4CCOC4)c3CC2)s1 (stereo not given)	-0.827
O=C(c1ccccc1-n1cccn1)N1CCCN(c2cccnn2)CC1	7.03
CCCC(=O)NCCc1cc(NC)nc(-c2ccccn2)n1	1.12
CCc1nc(C(=O)N2CCOCC2CC(=O)c2ccccc2)c[nH]1 (stereo not given)	-0.613
Cn1cc(C(=O)OCC(N)=O)c(-c2ccc(F)cc2F)n1	-7.85
CN(Cc1nnc2n1CCC2)C(=O)CCc1ccc2c(c1)OCO2	-14

Compound	cytotoxicity at 10 µM [%]
Cn1c(C(=O)N2CCC(C3OCCO3)CC2)c(Cl)c2ccccc21	13.7
Cc1cc(NC(=O)CN2CCCC2c2noc(C(C)C)n2)on1 (stereo not given)	-6.31
c1ccc(Cn2ccnc2CN2CCCC2c2noc(C3CC3)n2)cc1 (stereo not given)	-0.818
O=C1CC2(CCN(S(=O)(=O)C3CC3)C2)CN1c1cncnc1 (stereo not given)	-11.9
CC=C(C)C(=O)NS(=O)(=O)c1ccc(C(F)(F)F)cn1	3.95
CCC(O)CN1CCN(C(=O)c2ccc(N(C)C)nn2)CC1 (stereo not given)	-6.83
O=C(c1ccoc1)N1CCC(NCc2cccnc2)CC1	8.21
CNc1nc(CNC(=O)Nc2cccc(-n3ccc(C)n3)c2)cs1	-15.7
COCc1nn(C(C)C)c2c1CCN(Cc1ccc(C)s1)C2	-5.82
Cc1cc(NC(=O)CNCc2csc(-c3cnccn3)n2)ccc1Cl	-3.52
CC(NC(=O)C1CN(c2ncnc3c2nnn3C)C1)c1ccccc1 (stereo not given)	2.8
Cc1noc(C)c1CN(C)C(=O)Nc1cnn(CC2CCCO2)c1 (stereo not given)	-2.77
COC(=O)c1ccc(OC)c(Cn2cc(Br)cn2)c1	3.05
Cc1cc(C(C)NC(=O)c2ccc(O)nc2)c(C)o1 (stereo not given)	-1.85
Cc1c(C(=O)N2CCC(N3CCCCC3)CC2)n(C)c2ccc(Cl)cc12	-63.8
Cn1cc(CN2CCCN(C(=O)c3ccc4ccccc4n3)CC2)cn1	-1.9
O=C(c1ccco1)N1CCc2onc(CN3CCCC3)c2C1	4.38
Cc1noc(C[C@@H]2COC[C@H]3CN(C(=O)C4=CCCC4)C[C@@H]23)n1	-0.91
Cn1nc(-c2ccc(Cl)cc2)c(Br)c1C(=O)O	-46.8
CCSCc1cccc(NC(=O)N(C)Cc2ncnn2C)c1	-0.477
CC(C)c1nc(C2CCCN2CC(=O)Nc2cccnc2)no1 (stereo not given)	-10.1
COc1ncccc1NC(=O)N(Cc1ccco1)C1CC1	5.25

Compound	cytotoxicity at 10 µM [%]
CCCSCC(=O)N1C[C@@H]2CC[C@H]1CN(c1ncccn1)C2	4.42
O=c1c(S(=O)(=O)N2CCCC2)cccn1Cc1ccc(F)cc1Cl	12
Cc1nc(C)c(CC(=O)Nc2nc(C)c(C)s2)c(=O)[nH]1	-6.28
Cc1noc(C)c1CN1CCn2cc(CN3CCCC3)nc2C1	5.37
Cc1noc(C)c1CS(=O)(=O)Cc1nc(C2CC2)no1	3.37
CN1CCOC(CN(C(=O)CCc2cnn(C)c2)c2nccs2)C1 (stereo not given)	-10.2
Cc1nc(CCNc2ccc(-c3nc(C)c(C)c(=O)[nH]3)cn2)cs1	2.07
O=C(NCC1(O)CCOC1)NCC1(c2ccccc2Cl)CCC1 (stereo not given)	-50.8
O=C1COc2ccccc2N1CCCn1cnnn1	6.05
O=C(N[C@@H]1CN(Cc2ccccn2)[C@@H]2COC[C@@H]21)C1CCC1	8.67
CCc1nc(CN2CCCC(NCCn3cncn3)C2)no1 (stereo not given)	-7.24
CN(CC1(CO)CCCC1)c1nc2c(c(=O)[nH]1)Cc1ccccc1OC2	11.7
Cc1noc(C)c1CNc1cc(N2CCCC2CO)ncn1 (stereo not given)	1.42
Cc1ccc(-c2ncc(C(=O)N3CCCN4CCC[C@H]4C3)c(O)n2)cc1	-8.04
COC(=O)c1ccc(/C=C/c2ncc(C(=O)O)s2)cc1	-7.11
CN(C)S(=O)(=O)N1C[C@@H](OCc2ccccn2)[C@H]2OCCC[C@H]21	10.7
Cc1nc(N2CCC(C(O)c3nccn3C)CC2)c2c(C)noc2n1 (stereo not given)	7.54
Cc1ccccc1CN1C[C@@H](CN(C)CCO)[C@@H](CO)C1	-1.03
Cc1ccc(-c2cc(CNC(=O)N3CCOC(C)C3)on2)cc1 (stereo not given)	-6.09
Cc1nc(N(C)C)ncc1C(=O)N(Cc1ccncc1)CC1CCCO1 (stereo not given)	-1.59
CCc1cc(C(=O)N2CCC(Nc3ccc(C)nn3)CC2)sc1C	-1.03
c1cc(N2CCC(c3nnc(Cn4ccnc4)n3C3CC3)CC2)ccn1	-4.31

Compound	cytotoxicity at 10 µM [%]
CCCNC(=O)CNc1cc(C#N)ccc1OCC	-11.6
CC(C)n1nc(CN2CCCCC2)c2c1CN(C(=O)c1ccno1)C2	4.19
N[C@H]1CN(C(=O)c2ccccc2OCc2ccccc2)C[C@@H]1C1CC1	-3.57
O=C(NC1CCC1)C1=NOC2(CCN(Cc3ccc(F)cc3)C2)C1 (stereo not given)	-67.7
O=C(CN1CCCNC1=O)Nc1ccccc1C(=O)C1CCCC1	9.83
COCC(=O)N1CCCC1c1nccnc1Nc1ncccn1 (stereo not given)	-2.69
CCCN1CCc2nc(SCc3ccc(F)cc3)[nH]c(=O)c2C1	-3.37
Cc1cc(C)nc(NCCC(=O)NCCn2ccc3ccccc32)n1	-34.2
CC(C)CNC(=O)c1cc(Br)c2c(c1)OCCO2	6.7
CN1CCN(CC(CC(=O)Nc2ccc(Cl)cc2)C(=O)O)CC1 (stereo not given)	2.83
O=C(CCC1CCCO1)NS(=O)(=O)c1ccc(Cl)cc1 (stereo not given)	-9.36
CCN(CC)C(=O)C1CCCN(c2ncnc3oc(C)nc23)C1 (stereo not given)	1.61
CNC(C)Cc1ccccc1Sc1ccc(O)cc1 (stereo not given)	2.73
O=C(NCc1cccnc1)[C@@H]1C[C@H]2[C@H](CCN2c2ncccn2)O1	-66.6
CCOc1ccc(N(CCC#N)C(=O)c2ccnc(SC)c2)cc1	-2.6
Cc1ccc(-c2nc(CN3CCCC(C(=O)N(C)C)C3)cs2)o1 (stereo not given)	-14
CCc1nc(CN2CCOC(Cn3cncn3)C2)no1 (stereo not given)	-5.71
O=C(Nc1ccccc1)N1CCC2(CC(=O)N(c3ccsc3)C2)C1 (stereo not given)	2.58
Cc1ccsc1C(=O)N1CCn2cnc(COCC3CC3)c2C1	6.93
CC1CCN(CC(O)CNc2ccc(Cl)cn2)CC1 (stereo not given)	17.2
COc1c(C2CCCN2C(=O)c2scnc2C)c(C)nn1C (stereo not given)	-1.49
Cn1cc(C2NC3(CCCC3)C(=O)N2CC2CC2)c(=O)n(C)c1=O (stereo not given)	6.93
